We go through two compounds from ChEMBL document CHEMBL3632511, “Oxopyrido[2,3-d]pyrimidines as Covalent L858R/T790M Mutant Selective Epidermal Growth Factor Receptor (EGFR) Inhibitors” (ACS Med Chem Lett, 2015).

A value given as a limit tells only on which side of the number the result lay.

Data set [1] concerns the target Epidermal growth factor receptor (Homo sapiens, UniProt P00533, L858R/T790M). In words: Binding affinity to EGFR T790M/L858R double mutant (unknown origin). Type of data set: protein assay.
Data set [2] deals with T1, Epidermal growth factor receptor (Homo sapiens, UniProt P00533). Nature of the data set: Binding affinity to wild type EGFR (unknown origin).
A short description of data set [3]: Fraction unbound in dog plasma at 5 uM by rapid equilibrium dialysis method. Format: ADME, cell-free, Canis lupus familiaris.
Data set [4] is described as follows: Volume of distribution at steady state in Sprague-Dawley rat at 1 mg/kg, iv. Type of data set: ADME, organism-based. The following applies: in vivo, read-out: Vdss. The procedure, abridged: (§1)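 Male Sprague Dawley rats, 3 animals per route; mean values. IV dose 1 mg/kg as a DMSO solution. Oral dose 10 mg/kg, in one of three vehicles by compound: 1% Pluronic F68/2% HPMC/15% HPBCD/82% water–methanesulfonic acid pH 4.5; 20% HPBCD/80% water–methanesulfonic acid pH 4.0; or 1% Pluronic F68/2% HPMC/97% water–methanesulfonic acid pH 4.0.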

In data set [5] the target is T2, Tyrosine-protein kinase BTK (Homo sapiens, UniProt Q06187). Nature of the data set: Competitive binding affinity to human BTK in presence of immobilized ligand.
The target in data set [6] is Tyrosine-protein kinase ITK/TSK (Homo sapiens, UniProt Q08881). In words: Competitive binding affinity to human ITK in presence of immobilized ligand.
In data set [7] the target is Dual specificity protein kinase TTK (Homo sapiens) (UniProt P33981). In words: Competitive binding affinity to human TTK at 1 uM in presence of immobilized ligand relative to control. The procedure, abridged:
(§2)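 Kinase selectivity by competitive binding in the ScanMAX KINOMEscan panel of […] protein and lipid kinases. Compound tested at 1 μM; binding expressed as percentage of control (POC).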

The test system of data set [8] is human MDR1 (P-gp). Nature of the data set: Permeability across pig LLC-PK1 cells transfected with human MDR1 gene. Type of data set: ADME, cell-based, Sus scrofa. The following applies: read-out: permeability.
Data set [9] relates to Mus musculus. In words: In vivo inhibition of EGFR L858R/T790M double mutant phosphorylation in human NCI-H1975 cells xenografted in athymic nude mouse at 30 mg/kg, po measured at 4 hrs by mesoscale multiplex assay relative to control. Format: functional. The procedure, abridged:
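Female athymic nude mice carried matrigel plugs holding 5 x 10⁶ H1975 cells, n = 3 per group. Control or compound given at 30 mg/kg po. Plugs and plasma taken 4 h after dosing. p-EGFR in plug measured by quantitative MSD assay, given as % p-EGFR/PRAS40 vs control.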

Data set [10] can be described thus: Selectivity ratio of IC50 for wild type EGFR phosphorylation in human A431 cells to IC50 for EGFR L858R/T790M double mutant phosphorylation in human NCI-H1975 cells. Format: ADME, cell-based.
Data set [11] in a line: AUC (0 to infinity) in Sprague-Dawley rat at 10 mg/kg, po. Details: dose 10 mg/kg, route oral, time infinity. Conditions: Sprague-Dawley, in vivo. Format: ADME, organism-based. In short, it runs like this: as §1
A further data set is filed under the species Rattus norvegicus. Nature of the data set: Hepatobiliary toxicity in Sprague-Dawley rat measured for 4 days. Conditions: in vivo, 96 h. Type of data set: organism-based.
The nature of data set [12]: Oral bioavailability in Sprague-Dawley rat at 10 mg/kg. Conditions: Sprague-Dawley, in vivo. Type of data set: ADME, organism-based. In short, it runs like this:
as §1

The subject of data set [13] is human MDR1 (P-gp). Nature of the data set: Efflux ratio of permeability across pig LLC-PK1 cells transfected with human MDR1 gene. Type of data set: ADME, cell-based, Sus scrofa.
Data set [14] in a line: AUC (0 to infinity) in athymic nude mouse xenografted with human NCI-H1975 cells at 30 mg/kg, po. Format: ADME, organism-based. Details: dose 30 mg/kg, route oral, time infinity. The following applies: in vivo.
A short description of data set [15]: Cytotoxicity against human HCC827 cells harboring EGFR 746 to 750 deletion mutant assessed as inhibition of cell proliferation after 72 hrs by CellTiter-Glo assay. Type of data set: functional, cell-based. Conditions: HCC827, 72 h.
The subject of data set [16] is Mus musculus. Nature of the data set: In vivo inhibition of EGFR L858R/T790M double mutant phosphorylation in human NCI-H1975 cells xenografted in athymic nude mouse at 30 mg/kg, po measured at >12 hrs by mesoscale multiplex assay relative to control. Type of data set: functional. In short, it runs like this:
(§3)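 Time-course PD in mice carrying matrigel plugs of H1975 cells after a single oral dose of 30 mg/kg. Tumor cell plugs and plasma harvested at 2, 4, 8, 12 and 24 h post dose. Plug p-EGFR measured, and plasma drug concentration taken for Cmax.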

In data set [17] the test system is NCI-H1975. Nature of the data set: Antitumor activity against human NCI-H1975 cells xenografted in athymic nude mouse assessed as tumor growth inhibition at 30 mg/kg, po qd administered for 2 weeks started on day 6 post tumor implantation measured on day 19 relative to control. Type of data set: functional. Conditions: read-out: TGI.
Data set [18] in a line: Cmax in athymic nude mouse xenografted with human NCI-H1975 cells at 30 mg/kg, po measured at 2 hrs. Type of data set: ADME, organism-based. Set-up: dose 30 mg/kg, route oral. Conditions: in vivo. In short, it runs like this: as §3
The target in data set [19] is Receptor tyrosine-protein kinase erbB-2 (Homo sapiens, UniProt P04626). Nature of the data set: Competitive binding affinity to human ERBB2 in presence of immobilized ligand.
In data set [20] the target is Tyrosine-protein kinase JAK1 (Homo sapiens, UniProt P23458). In words: Competitive binding affinity to human JAK1 JH2 domain pseudokinase in presence of immobilized ligand.
Data set [21] concerns the target Tyrosine-protein kinase Blk (Homo sapiens, UniProt P51451). In words: Competitive binding affinity to human BLK in presence of immobilized ligand.
Data set [22] deals with Receptor tyrosine-protein kinase erbB-4 (Homo sapiens, UniProt Q15303). In words: Competitive binding affinity to human ERBB4 in presence of immobilized ligand.
Data set [23] addresses T1, Epidermal growth factor receptor. In words: Inhibition of wild type EGFR phosphorylation in human A431 cells after 60 mins by mesoscale multiplex assay. Format: cell-based, A-431.
For data set [24], the target named is Dual specificity protein kinase TTK (Homo sapiens, UniProt P33981). In words: Competitive binding affinity to human TTK in presence of immobilized ligand.
Data set [25] has as its system rat MDR1 (P-gp). In words: Permeability across pig LLC-PK1 cells transfected with rat MDR1 gene. Type of data set: ADME, cell-based, Sus scrofa. Conditions: read-out: permeability.
The target of data set [26] is T1, Epidermal growth factor receptor. Nature of the data set: Competitive binding affinity to human wild type EGFR in presence of immobilized ligand.
A short description of data set [27]: Fraction unbound in rat plasma at 5 uM by rapid equilibrium dialysis method. Type of data set: ADME, cell-free.
The target in data set [28] is Tyrosine-protein kinase TXK (Homo sapiens, UniProt P42681). Nature of the data set: Competitive binding affinity to human TXK in presence of immobilized ligand.
A short description of data set [29]: Selectivity ratio of IC50 for wild type EGFR phosphorylation in human A431 cells to IC50 for EGFR 746 to 750 deletion mutant phosphorylation in human HCC827 cells. Type of data set: ADME, cell-based.
The nature of data set [30]: Clearance in Sprague-Dawley rat at 1 mg/kg, iv. Conditions: Sprague-Dawley, in vivo. Format: ADME, organism-based. In short, it runs like this: as §1
Data set [31] addresses T2, Tyrosine-protein kinase BTK. In words: Competitive binding affinity to human BTK at 1 uM in presence of immobilized ligand relative to control. The procedure, abridged: as §2
Data set [32] has as its target Epidermal growth factor receptor (Homo sapiens, UniProt P00533, T790M). In words: Competitive binding affinity to human EGFR T790M mutant in presence of immobilized ligand. Type of data set: protein assay.
Data set [33] in a line: Half life in Sprague-Dawley rat at 1 mg/kg, iv. Format: ADME, organism-based. Conditions: in vivo. In short, it runs like this:
as §1

The target of data set [34] is Tyrosine-protein kinase JAK3 (Homo sapiens, UniProt P52333). In words: Competitive binding affinity to human JAK3 in presence of immobilized ligand.
Data set [35] concerns the target Cyclin-G-associated kinase (Homo sapiens, UniProt O14976). In words: Competitive binding affinity to human GAK in presence of immobilized ligand.
A short description of data set [36]: Fraction unbound in mouse plasma at 5 uM by rapid equilibrium dialysis method. Type of data set: ADME, cell-free.
Data set [37] is described as follows: Fraction unbound in human plasma at 5 uM by rapid equilibrium dialysis method. Type of data set: ADME, cell-free.
Data set [38] has as its system rat MDR1 (P-gp). Nature of the data set: Efflux ratio of permeability across pig LLC-PK1 cells transfected with rat MDR1 gene. Format: ADME, cell-based, Sus scrofa.
In data set [39] the test system is NCI-H1975. In words: Cytotoxicity against human NCI-H1975 cells harboring EGFR L858R/T790M double mutant assessed as inhibition of cell proliferation after 72 hrs by CellTiter-Glo assay. Format: functional, cell-based. The following applies: NCI-H1975, 72 h.
Data set [40] in a line: AUC (0 to t) in athymic nude mouse xenografted with human NCI-H1975 cells at 30 mg/kg, po qd administered for 2 weeks started on day 6 post tumor implantation. Type of data set: ADME, organism-based. The following applies: in vivo.
The next data set deals with A-431. In words: Cytotoxicity against human A431 cells expressing wild-type EGFR assessed as inhibition of cell proliferation after 72 hrs by CellTiter-Glo assay. Type of data set: cell-based. The following applies: A-431, 72 h.
Data set [41] deals with Epidermal growth factor receptor (Homo sapiens, UniProt P00533, 746-750DEL). Nature of the data set: Inhibition of EGFR 746 to 750 deletion mutant phosphorylation in human HCC827 cells after 60 mins by mesoscale multiplex assay. Type of data set: cell-based.
Data set [42] concerns Mus musculus. In words: Toxicity in athymic nude mouse xenografted with human NCI-H1975 cells assessed as change in body weight at 30 mg/kg, po qd administered for 2 weeks started on day 6 post tumor implantation. Type of data set: organism-based. Conditions: in vivo, 336 h.

T1 sequence (P00533 whole entry): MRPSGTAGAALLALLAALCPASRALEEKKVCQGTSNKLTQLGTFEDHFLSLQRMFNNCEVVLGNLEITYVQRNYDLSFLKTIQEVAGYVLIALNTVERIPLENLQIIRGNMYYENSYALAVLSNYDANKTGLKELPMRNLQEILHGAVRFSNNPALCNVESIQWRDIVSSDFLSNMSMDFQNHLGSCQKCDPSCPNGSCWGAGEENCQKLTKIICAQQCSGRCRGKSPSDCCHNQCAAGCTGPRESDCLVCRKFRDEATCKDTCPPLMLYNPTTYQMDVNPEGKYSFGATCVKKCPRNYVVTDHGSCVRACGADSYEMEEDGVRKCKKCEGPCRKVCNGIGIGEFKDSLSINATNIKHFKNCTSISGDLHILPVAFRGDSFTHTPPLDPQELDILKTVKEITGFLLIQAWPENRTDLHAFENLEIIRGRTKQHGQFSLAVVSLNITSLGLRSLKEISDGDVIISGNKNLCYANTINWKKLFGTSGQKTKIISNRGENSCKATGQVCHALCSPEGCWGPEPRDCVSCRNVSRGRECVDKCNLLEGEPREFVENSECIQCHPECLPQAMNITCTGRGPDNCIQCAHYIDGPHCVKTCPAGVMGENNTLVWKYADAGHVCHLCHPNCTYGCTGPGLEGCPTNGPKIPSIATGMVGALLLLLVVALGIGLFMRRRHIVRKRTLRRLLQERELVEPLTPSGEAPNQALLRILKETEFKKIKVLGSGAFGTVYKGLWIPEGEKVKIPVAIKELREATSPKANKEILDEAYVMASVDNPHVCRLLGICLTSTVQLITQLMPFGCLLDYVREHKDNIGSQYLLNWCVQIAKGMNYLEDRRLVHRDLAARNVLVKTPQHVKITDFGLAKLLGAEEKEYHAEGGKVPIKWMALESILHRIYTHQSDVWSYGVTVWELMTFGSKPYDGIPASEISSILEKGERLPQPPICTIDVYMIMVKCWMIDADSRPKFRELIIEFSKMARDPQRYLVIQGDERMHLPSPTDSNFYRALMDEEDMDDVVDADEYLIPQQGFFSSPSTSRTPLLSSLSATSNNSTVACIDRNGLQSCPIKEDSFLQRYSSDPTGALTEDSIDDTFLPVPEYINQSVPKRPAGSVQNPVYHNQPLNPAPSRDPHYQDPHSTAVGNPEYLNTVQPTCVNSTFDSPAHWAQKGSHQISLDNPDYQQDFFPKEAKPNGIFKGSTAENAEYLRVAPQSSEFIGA
T2 sequence (Q06187 whole entry): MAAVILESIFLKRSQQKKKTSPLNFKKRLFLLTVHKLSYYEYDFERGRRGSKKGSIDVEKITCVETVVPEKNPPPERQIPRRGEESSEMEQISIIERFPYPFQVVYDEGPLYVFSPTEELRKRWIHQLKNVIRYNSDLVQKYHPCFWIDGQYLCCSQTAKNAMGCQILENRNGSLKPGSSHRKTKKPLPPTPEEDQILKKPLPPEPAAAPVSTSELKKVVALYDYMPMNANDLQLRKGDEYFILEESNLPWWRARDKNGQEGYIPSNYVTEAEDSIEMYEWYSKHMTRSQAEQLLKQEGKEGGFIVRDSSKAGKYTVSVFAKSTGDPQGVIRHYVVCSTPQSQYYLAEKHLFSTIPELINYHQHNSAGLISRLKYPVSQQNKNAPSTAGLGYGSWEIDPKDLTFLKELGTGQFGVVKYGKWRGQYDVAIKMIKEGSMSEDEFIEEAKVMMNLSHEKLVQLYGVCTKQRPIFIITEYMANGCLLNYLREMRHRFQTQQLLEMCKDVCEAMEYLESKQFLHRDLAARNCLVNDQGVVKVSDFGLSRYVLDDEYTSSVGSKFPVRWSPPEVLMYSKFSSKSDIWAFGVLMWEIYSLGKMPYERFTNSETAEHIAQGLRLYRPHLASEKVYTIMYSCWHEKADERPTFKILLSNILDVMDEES
Chain of Epidermal growth factor receptor (Homo sapiens, UniProt P00533, T790M) (P00533 25-1210 T790M limits assumed): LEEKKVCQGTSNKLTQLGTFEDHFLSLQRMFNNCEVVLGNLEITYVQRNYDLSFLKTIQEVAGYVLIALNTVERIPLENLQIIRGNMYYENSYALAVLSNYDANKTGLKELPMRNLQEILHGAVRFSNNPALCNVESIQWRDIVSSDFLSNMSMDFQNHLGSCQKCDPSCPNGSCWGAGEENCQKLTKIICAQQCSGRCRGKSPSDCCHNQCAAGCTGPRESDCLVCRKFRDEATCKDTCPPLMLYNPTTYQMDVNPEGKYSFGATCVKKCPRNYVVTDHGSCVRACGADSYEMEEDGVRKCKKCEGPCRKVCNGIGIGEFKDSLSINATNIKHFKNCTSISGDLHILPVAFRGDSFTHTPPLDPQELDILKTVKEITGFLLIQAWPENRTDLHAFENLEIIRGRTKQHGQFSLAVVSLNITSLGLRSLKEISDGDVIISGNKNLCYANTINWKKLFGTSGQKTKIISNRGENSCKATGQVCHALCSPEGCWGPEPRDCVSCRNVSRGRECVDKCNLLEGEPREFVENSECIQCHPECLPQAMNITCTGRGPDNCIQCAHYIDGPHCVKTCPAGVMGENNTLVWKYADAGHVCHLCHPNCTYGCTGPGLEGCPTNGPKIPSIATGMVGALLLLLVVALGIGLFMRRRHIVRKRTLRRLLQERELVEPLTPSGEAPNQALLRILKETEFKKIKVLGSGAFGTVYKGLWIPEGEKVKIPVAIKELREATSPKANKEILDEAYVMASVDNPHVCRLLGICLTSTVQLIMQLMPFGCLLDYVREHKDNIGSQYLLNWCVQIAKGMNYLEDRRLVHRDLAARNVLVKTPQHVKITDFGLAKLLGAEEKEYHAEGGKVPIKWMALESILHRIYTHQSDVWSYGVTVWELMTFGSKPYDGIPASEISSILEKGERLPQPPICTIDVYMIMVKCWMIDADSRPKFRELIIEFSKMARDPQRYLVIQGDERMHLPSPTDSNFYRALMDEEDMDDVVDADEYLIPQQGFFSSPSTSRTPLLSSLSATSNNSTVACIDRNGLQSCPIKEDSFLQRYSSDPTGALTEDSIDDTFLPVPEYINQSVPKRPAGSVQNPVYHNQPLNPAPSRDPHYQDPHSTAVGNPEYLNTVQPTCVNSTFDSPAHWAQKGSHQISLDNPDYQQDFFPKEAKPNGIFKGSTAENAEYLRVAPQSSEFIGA
Chain of Receptor tyrosine-protein kinase erbB-2 (P04626 whole entry, the tested form may be a part): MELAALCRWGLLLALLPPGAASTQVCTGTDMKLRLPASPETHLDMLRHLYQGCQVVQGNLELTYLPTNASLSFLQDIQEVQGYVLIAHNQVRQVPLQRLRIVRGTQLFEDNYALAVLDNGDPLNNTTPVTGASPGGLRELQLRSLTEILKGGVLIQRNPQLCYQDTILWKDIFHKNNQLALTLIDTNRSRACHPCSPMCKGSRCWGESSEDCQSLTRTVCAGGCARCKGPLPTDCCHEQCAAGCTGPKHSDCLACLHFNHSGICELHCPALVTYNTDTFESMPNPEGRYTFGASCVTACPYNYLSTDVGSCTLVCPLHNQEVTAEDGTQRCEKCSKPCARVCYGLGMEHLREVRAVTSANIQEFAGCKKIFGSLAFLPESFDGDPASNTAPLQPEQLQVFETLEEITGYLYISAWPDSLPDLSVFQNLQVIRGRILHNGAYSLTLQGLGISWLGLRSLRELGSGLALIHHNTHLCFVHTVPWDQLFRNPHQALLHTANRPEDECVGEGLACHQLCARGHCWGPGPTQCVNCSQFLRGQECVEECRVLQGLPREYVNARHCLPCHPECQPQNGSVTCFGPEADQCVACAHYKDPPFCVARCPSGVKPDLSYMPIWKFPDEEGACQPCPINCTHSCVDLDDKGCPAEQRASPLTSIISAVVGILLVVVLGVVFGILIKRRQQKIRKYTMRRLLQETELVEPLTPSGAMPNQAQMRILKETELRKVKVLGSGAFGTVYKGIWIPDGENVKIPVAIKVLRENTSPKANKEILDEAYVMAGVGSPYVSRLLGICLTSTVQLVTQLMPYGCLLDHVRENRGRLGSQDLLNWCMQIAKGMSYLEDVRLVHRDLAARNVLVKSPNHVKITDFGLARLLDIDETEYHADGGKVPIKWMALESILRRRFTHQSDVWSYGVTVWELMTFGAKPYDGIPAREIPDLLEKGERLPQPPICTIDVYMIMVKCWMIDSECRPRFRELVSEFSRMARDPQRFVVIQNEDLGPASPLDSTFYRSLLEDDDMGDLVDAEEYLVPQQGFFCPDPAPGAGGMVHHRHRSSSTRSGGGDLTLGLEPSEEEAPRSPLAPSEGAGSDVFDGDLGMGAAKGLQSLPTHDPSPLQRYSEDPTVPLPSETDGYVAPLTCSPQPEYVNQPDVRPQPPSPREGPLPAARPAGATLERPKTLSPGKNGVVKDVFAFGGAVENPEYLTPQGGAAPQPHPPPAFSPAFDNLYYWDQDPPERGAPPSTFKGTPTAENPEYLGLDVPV
Chain of Tyrosine-protein kinase ITK/TSK (Q08881 whole entry): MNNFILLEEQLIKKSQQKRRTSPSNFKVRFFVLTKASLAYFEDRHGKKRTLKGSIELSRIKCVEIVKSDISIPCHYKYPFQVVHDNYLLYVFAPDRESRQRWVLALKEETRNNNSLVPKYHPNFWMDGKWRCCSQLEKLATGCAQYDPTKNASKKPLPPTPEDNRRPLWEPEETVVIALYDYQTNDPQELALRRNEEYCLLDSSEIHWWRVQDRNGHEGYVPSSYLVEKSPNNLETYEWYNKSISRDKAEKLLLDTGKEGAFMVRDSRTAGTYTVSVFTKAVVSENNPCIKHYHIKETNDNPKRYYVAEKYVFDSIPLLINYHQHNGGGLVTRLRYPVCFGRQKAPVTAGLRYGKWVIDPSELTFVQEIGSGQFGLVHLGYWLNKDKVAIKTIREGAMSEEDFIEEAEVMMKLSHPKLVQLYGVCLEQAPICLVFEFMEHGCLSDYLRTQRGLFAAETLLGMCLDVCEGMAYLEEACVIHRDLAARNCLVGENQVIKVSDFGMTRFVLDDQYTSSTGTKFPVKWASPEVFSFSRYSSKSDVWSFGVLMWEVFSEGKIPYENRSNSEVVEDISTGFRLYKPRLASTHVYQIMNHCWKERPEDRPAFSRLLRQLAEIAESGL

Regarding `C=CC(=O)Nc1cccc(-n2c3nc(Nc4ccc(N5CCC(N(C)C)CC5)cc4OC)ncc3c(=O)n3ccnc23)c1`, the Kd was determined as 2.6 nM in [1] and 310 nM in data set [2].
With `C=CC(=O)Nc1cccc(-n2c(=O)cc(C)c3cnc(Nc4ccc(OCCN(C)C)cc4OC)nc32)c1`, the unbound share (fraction unbound) at 5 µM is 0.46 in data set [3], 0.27 in [27], 0.25 in [36] and 0.54 in data set [37]. The Vd in data set [4] amounted to 22 L/kg. In addition, the Kd in data set [5] worked out at 290 nM; in data set [6], 140 nM; in [19], 220 nM; in data set [20] it was 2800 nM; in [21], 320 nM; in data set [22], 130 nM. Besides, the dissociation constant Kd was found to be 81 nM in [24]; 220 nM in data set [26]; 410 nM in [28]; 0.96 nM in data set [32]; 30 nM in data set [34]; 430 nM in [35]. Moreover, the Activity in [7] was 4%; in the data set filed under Rattus norvegicus, “Non-toxic”; in data set [31], 17%; in the data set on Mus musculus [42], “Non-toxic”. Besides, the Papp in the data set on human MDR1 (P-gp) [8] and with rat MDR1 (P-gp) [25] was 10 ×10⁻⁶ cm/s in each case. In addition, the inhibition in vivo at 30 mg/kg in the data set on Mus musculus [9] was 90%; with Mus musculus [16], > 50%; with NCI-H1975 [17], 90%. Moreover, the “Ratio IC50” value in data set [10] and in data set [29] was > 100 throughout. Moreover, the values for the AUC(0-inf) in data set [11] and in [14] were 0.66 µM·h and 0.33 µM·h, respectively. In [12], the bioavailability was determined as 10%. Further, the efflux ratio with human MDR1 (P-gp) [13] and in the data set with rat MDR1 (P-gp) [38] was > 37 each time. The concentration for half-maximal inhibition (IC50) in data set [15] was 28 nM; in data set [23], 1050 nM; in the data set with NCI-H1975 [39] it was 4 nM; in the data set on A-431 it was 2400 nM; in data set [41], 9 nM. In [18], this compound registered a Cmax of 100 nM. This compound showed a clearance in [30] of 150 mL/min/kg. This compound also showed a half-life in data set [33] of 4.5 h. The compound also gave an AUC(0-t) at 336 h in data set [40] of 0.56 µM·h.
